Measurements from ChEMBL document CHEMBL6083196, “Synthesis and cytotoxic activity of madecassic acid-silybin conjugate compounds in liver cancer cells” (2024).

System: HepG2
Assay: Cytotoxicity against human HepG2 cells incubated for 96 hrs by MTT assay
Assay type: functional
How it was run: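 Cells grown in DMEM with 10% FBS and 1% antibiotic at 37 °C, 5% CO2. Trypsinised, seeded at 3 × 10^4 cells per mL, treated over an eight-point titration for 96 h. MTT (0.5 mg mL−1) added for 4 h at 37 °C, formazan dissolved in DMSO, absorbance read at 570 nm. GI50 is the concentration halving the MTT signal versus untreated control. Ellipticine served as reference; n ≥ 3 repeats.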

SMILES | GI50 [µM]
COc1cc([C@H]2Oc3cc([C@H]4Oc5cc(O)cc(O)c5C(=O)[C@@H]4O)ccc3O[C@@H]2CO)ccc1O [SILYBIN A] | 285
COc1cc([C@H]2Oc3cc(-c4oc5cc(OC(C)=O)cc(OC(C)=O)c5c(=O)c4OC(=O)[C@]45CC[C@@H](C)[C@H](C)[C@H]4C4=CC[C@@H]6[C@@]7(C)C[C@@H](OC(C)=O)[C@H](OC(C)=O)[C@@](C)(COC(C)=O)[C@@H]7[C@H](O)C[C@@]6(C)[C@]4(C)CC5)ccc3O[C@@H]2COC(C)=O)ccc1OC(C)=O | 471
COc1cc([C@H]2Oc3cc([C@H]4Oc5cc(OC(C)=O)cc(OC(C)=O)c5C(=O)[C@@H]4OC(=O)CNC(=O)[C@]45CC[C@@H](C)[C@H](C)[C@H]4C4=CC[C@@H]6[C@@]7(C)C[C@@H](OC(C)=O)[C@H](OC(C)=O)[C@@](C)(COC(C)=O)[C@@H]7[C@H](O)C[C@@]6(C)[C@]4(C)CC5)ccc3O[C@@H]2COC(C)=O)ccc1OC(C)=O | 122
COc1cc([C@H]2Oc3cc([C@H]4Oc5cc(OC(=O)[C@]67CC[C@@H](C)[C@H](C)[C@H]6C6=CC[C@@H]8[C@@]9(C)C[C@@H](OC(C)=O)[C@H](OC(C)=O)[C@@](C)(COC(C)=O)[C@@H]9[C@H](O)C[C@@]8(C)[C@]6(C)CC7)cc(O)c5C(=O)[C@@H]4O)ccc3O[C@@H]2CO)ccc1O | > 500
COc1cc([C@H]2Oc3cc([C@H]4Oc5cc(OC(C)=O)cc(OC(C)=O)c5C(=O)[C@@H]4OC(=O)CNC(=O)[C@]45CC[C@@H](C)[C@H](C)[C@H]4C4=CC[C@@H]6[C@@]7(C)C[C@@H](OC(C)=O)[C@H](OC(C)=O)[C@@](C)(COC(C)=O)C7=CC[C@@]6(C)[C@]4(C)CC5)ccc3O[C@@H]2COC(C)=O)ccc1OC(C)=O | 243
COc1cc([C@H]2Oc3cc(-c4cc(=O)c5c(O)cc(OC(=O)[C@]67CC[C@@H](C)[C@H](C)[C@H]6C6=CC[C@@H]8[C@@]9(C)C[C@@H](OC(C)=O)[C@H](OC(C)=O)[C@@](C)(COC(C)=O)[C@@H]9[C@H](O)C[C@@]8(C)[C@]6(C)CC7)cc5o4)ccc3O[C@@H]2CO)ccc1O | > 500
COc1cc([C@H]2Oc3cc([C@H]4Oc5cc(O)cc(O)c5C(=O)[C@@H]4OC(=O)CCNC(=O)[C@]45CC[C@@H](C)[C@H](C)[C@H]4C4=CC[C@@H]6[C@@]7(C)C[C@@H](OC(C)=O)[C@H](OC(C)=O)[C@@](C)(COC(C)=O)C7=CC[C@@]6(C)[C@]4(C)CC5)ccc3O[C@@H]2CO)ccc1O | 344
COc1cc([C@H]2Oc3cc([C@H]4Oc5cc(O)cc(O)c5C(=O)[C@@H]4OC(=O)CCNC(=O)[C@]45CC[C@@H](C)[C@H](C)[C@H]4C4=CC[C@@H]6[C@@]7(C)C[C@@H](OC(C)=O)[C@H](OC(C)=O)[C@@](C)(COC(C)=O)[C@@H]7[C@H](O)C[C@@]6(C)[C@]4(C)CC5)ccc3O[C@@H]2CO)ccc1O | 141
COc1cc([C@H]2Oc3cc([C@H]4Oc5cc(OC(C)=O)cc(OC(C)=O)c5C(=O)[C@@H]4OC(=O)CCNC(=O)[C@]45CC[C@@H](C)[C@H](C)[C@H]4C4=CC[C@@H]6[C@@]7(C)C[C@@H](OC(C)=O)[C@H](OC(C)=O)[C@@](C)(COC(C)=O)C7=CC[C@@]6(C)[C@]4(C)CC5)ccc3O[C@@H]2COC(C)=O)ccc1OC(C)=O | 352
